Experimental data published in article PMC6045484 (ACS Omega, 2018).
In brackets after ≈: the same amount, converted by molar mass. Entries after “also recorded” stand apart in the source; their conditions may differ.

Columns and labels:
[1] = test system: M. intracellulare (ATCC23068); experiment: in vitro antibacterial activity, modified alamarBlue procedure; format: cell-based, Mycobacterium intracellulare; conditions: Mycobacterium intracellulare; for IC50: ATCC23068, read-out: IC50 (concentration that affords 50% growth inhibition), M. intracellulare; for MBC: ATCC23068, read-out: MBC (minimum bactericidal concentration), M. intracellulare; for MIC: ATCC23068, read-out: MIC, M. intracellulare
Summary of the method: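 Modified alamarBlue microplate method. Test compound serially diluted in 20% DMSO/saline, duplicate wells, up to 20 μg/mL. Inoculum 2.0 × 10^6 CFU/mL in Middlebrook 7H9 with OADC, pH 7.3, containing 5% alamarBlue. Incubated 70–74 h at 37 °C, 10% CO2; fluorescence 544ex/590em read before and after. MIC: no blue-to-pink change. MBC by subculturing blue wells on agar. Ciprofloxacin control.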

A. fumigatus ATCC 90906 = experiment: in vitro antifungal activity; format: cell-based, Aspergillus fumigatus; conditions: Aspergillus fumigatus; for IC50: ATCC90906, read-out: A. fumigatus IC50; for MFC: ATCC90906, read-out: A. fumigatus MFC; for MIC: ATCC90906, read-out: A. fumigatus MIC
Summary of the method: (§1)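 Modified NCCLS broth method in Sabouraud dextrose. Inoculum set by OD630 to 1.5 × 10^3 CFU/mL. Test compound serially diluted in 20% DMSO/saline, duplicate wells, up to 20 μg/mL. Incubated 70–74 h at 35 °C; 530 nm read before and after. IC50 is 50% growth inhibition; MIC is no detectable growth. MFC from clear wells subcultured on agar. Amphotericin B control.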

[2] = test system: P. berghei (sensitive strain); experiment: blood-schizontocidal activity against P. berghei infection in mice; format: in vivo, Plasmodium berghei; conditions: Swiss mice
Summary of the method: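 Swiss mice of either sex (about 15–20 g, same age), six per group, inoculated intraperitoneally on day 0 with 1 × 10^7 infected erythrocytes from a donor mouse. Oral test compound at 100, 50, 25 or 10 mg/kg, CQ diphosphate (10 mg/kg/day × 4) or vehicle started 4 h later, on D0 to D+3. Giemsa tail-blood smears on D+4 and D+7. Curative: parasites eliminated, no relapse, all mice surviving to D+60.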

SA (ATCC29213) = experiment: in vitro antibacterial activity; format: cell-based; conditions: Staphylococcus aureus; for IC50: ATCC29213, read-out: IC50 (concentration that affords 50% growth inhibition), SA; for MBC: ATCC29213, read-out: MBC (minimum bactericidal concentration), SA; for MIC: ATCC29213, read-out: MIC, SA
Summary of the method: (§2)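 Test compound serially diluted in 20% DMSO/saline and plated in duplicate, up to 20 μg/mL. Inoculum in cation-adjusted Mueller–Hinton broth, pH 7.3, set by OD630 to 5 × 10^5 CFU/mL. Incubated 16–20 h at 35 °C; 530 nm read before and after. IC50 is 50% growth inhibition; MIC is no detectable growth. MBC from clear wells subcultured on agar. Ciprofloxacin control.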

P. falciparum (D6) = experiment: in vitro antimalarial activity, plasmodial LDH; format: cell-based, Plasmodium falciparum; conditions: Plasmodium falciparum, D6, 72 h, read-out: P. falciparum (D6) IC50
P. falciparum (W2) = experiment: in vitro antimalarial activity, plasmodial LDH; format: cell-based, Plasmodium falciparum; conditions: Plasmodium falciparum, W2, 72 h, read-out: P. falciparum (W2) IC50, CQ-resistant W2 strain, 72 h
Summary of the method: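 P. falciparum-infected erythrocytes (2% parasitemia, 2% hematocrit) in RPMI 1640 with 10% human serum and 60 μg/mL amikacin. Exposed to test compound dilutions for 72 h at 37 °C under 90% N2/5% O2/5% CO2. LDH measured with Malstat reagent (30 min, room temperature), then NBT/PES for 1 h in the dark, stopped with 5% acetic acid, read at 650 nm. IC50 from dose-response curves.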

[3] = test system: L. donovani promastigotes; experiment: in vitro antileishmanial activity, alamarBlue assay; format: cell-based, Leishmania donovani; conditions: Leishmania donovani, 48 h; for IC50: read-out: L. donovani IC50, promastigotes, 48 h; for IC90: read-out: L. donovani IC90, promastigotes, 48 h
C. albicans ATCC90028 = experiment: in vitro antifungal activity; format: cell-based, Candida albicans; conditions: Candida albicans; for IC50: ATCC90028, read-out: C. albicans IC50; for MFC: ATCC90028, read-out: C. albicans MFC; for MIC: ATCC90028, read-out: C. albicans MIC
Summary of the method: as §1

MRSA (ATCC33591) = experiment: in vitro antibacterial activity; format: cell-based, methicillin-resistant Staphylococcus aureus; conditions: Staphylococcus aureus, ATCC33591|MRSA, read-out: MIC, MRSA
Summary of the method: as §2

[4] = test system: SK-MEL, KB, BT-549, SK-OV-3, VERO and LLC-PK1 cells; experiment: cytotoxicity, neutral red uptake assay; format: cell-based, mammalian; conditions: highest test concentration 4760 ng/mL
Summary of the method: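 Cells seeded at 25 000/well and allowed 24 h to reach confluence. Test compound was then added and incubated 48 h. Viable cells were counted by a modified neutral red uptake method. The panel was four human cancer lines and two noncancerous mammalian kidney lines. Doxorubicin served as positive control and DMSO as negative control.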

C. neoformans ATCC90113 = experiment: in vitro antifungal activity; format: cell-based, Cryptococcus neoformans; conditions: Cryptococcus neoformans; for IC50: ATCC90113, read-out: C. neoformans IC50; for MFC: ATCC90113, read-out: C. neoformans MFC; for MIC: ATCC90113, read-out: C. neoformans MIC
Summary of the method: as §1

Structure (SMILES) | IC50 [1] [µg/mL] | MBC [1] [µg/mL] | MIC [1] [µg/mL] | IC50 (A. fumigatus ATCC 90906) [µg/mL] | MFC (A. fumigatus ATCC 90906) [µg/mL] | MIC (A. fumigatus ATCC 90906) [µg/mL] | P. berghei blood-schizontocidal activity (mice cured/treated) ([2]; 100 mg/kg/day × 4, oral) | IC50 (SA (ATCC29213)) [µg/mL] | MBC (SA (ATCC29213)) [µg/mL] | MIC (SA (ATCC29213)) [µg/mL] | IC50 (P. falciparum (D6)) [µg/mL] | IC50 (P. falciparum (W2)) [µg/mL] | IC50 (C. albicans ATCC90028) [µg/mL] | MFC (C. albicans ATCC90028) [µg/mL] | MIC (C. albicans ATCC90028) [µg/mL] | MIC (MRSA (ATCC33591)) [µg/mL] | cytotoxicity CTX [4] | IC50 (C. neoformans ATCC90113) [µg/mL] | MFC (C. neoformans ATCC90113) [µg/mL] | MIC (C. neoformans ATCC90113) [µg/mL] | other results
CCCCOc1c(OC)cc(NC(C)CCCN)c2nc(C(C)(C)C)cc(C)c12 (stereo not shown) [compound 50, N^4-(5-Butoxy-2-tert-butyl-6-methoxy-4-methylquinolin-8-yl)pentane-1,4-diamine] | 5.97 (≈ 14.9 µM) | 20 (≈ 49.8 µM) | 10 (≈ 24.9 µM) | 14.7 (≈ 36.6 µM) | > 20 | > 20 | curative (6/6) | 3.49 (≈ 8.69 µM) | 10 (≈ 24.9 µM) | 5 (≈ 12.5 µM) | 2.2 (≈ 5.48 µM) | 0.98 (≈ 2.44 µM) | 15 (≈ 37.4 µM) | > 20 | > 20 | 5 (≈ 12.5 µM) | NC (NC, not cytotoxic up to 4760 ng/mL (4.76 μg/mL)) | 0.58 (≈ 1.44 µM) | 2.5 (≈ 6.23 µM) | 1.25 (≈ 3.11 µM) | P. berghei blood-schizontocidal activity (mice cured/treated) ([2]; 50 mg/kg/day × 4, oral): suppressive activity; also recorded: active (4/6); IC50 [3]: 1.5 µg/mL (≈ 3.74 µM); IC90 [3]: 3.65 µg/mL (≈ 9.09 µM)
CCCCCOc1c(OC)cc(NC(C)CCCN)c2nc(C(C)(C)C)cc(C)c12 (stereo not shown) [compound 51, N^4-(5-Pentyloxy-2-tert-butyl-6-methoxy-4-methylquinolin-8-yl)pentane-1,4-diamine] | 10.8 (≈ 25.9 µM) | 20 (≈ 48.1 µM) | 20 (≈ 48.1 µM) | > 20 | > 20 | > 20 | inactive (0/6) | 18.9 (≈ 45.5 µM) | > 20 | > 20 | 4.5 (≈ 10.8 µM) | 3.8 (≈ 9.14 µM) | > 20 | > 20 | > 20 | 20 (≈ 48.1 µM) | NC (NC, not cytotoxic up to 4760 ng/mL (4.76 μg/mL)) | 4.45 (≈ 10.7 µM) | 20 (≈ 48.1 µM) | 20 (≈ 48.1 µM) | IC50 [3]: 16.2 µg/mL (≈ 38.9 µM); IC90 [3]: 23.9 µg/mL (≈ 57.4 µM)
CCCCCOc1c(OC)cc(NC(C)CCCNC(=O)C(N)CCCCN)c2nc(C(C)(C)C)ccc12 (stereo not shown) [compound 92, 2,6-Diamino-N-(4-(2-tert-butyl-6-methoxy-5-(pentyloxy)quinolin-8-ylamino)-pentyl)hexanamide] | > 20 | > 20 | > 20 | > 20 | > 20 | > 20 | 100% cure and curative (6/6) | > 20 | > 20 | > 20 | 0.11 (≈ 0.208 µM) | 0.052 (≈ 0.0982 µM) | > 20 | > 20 | > 20 | > 20 | NC (NC, not cytotoxic up to 4760 ng/mL (4.76 μg/mL)) | 10.9 (≈ 20.5 µM) | > 20 | > 20 | P. berghei blood-schizontocidal activity (mice cured/treated) ([2]; 25 mg/kg/day × 4, oral): inactive (0/6); P. berghei blood-schizontocidal activity (mice cured/treated) ([2]; 50 mg/kg/day × 4, oral): suppressive activity; also recorded: active (4/6)
